IDH1 mut inh: blocks human IDH1 R132H reductase activity; O75874; diaphorase/resazurin fluorescence, 60 min; inhibition, % at 10 µM; 0.18% of 70,000 active; AID 624101; in the data active = inhibition above about 34%; inconclusive = no clear call, values can overlap the other calls; inactive = below about 11%
Target sequence (O75874 whole entry R132H): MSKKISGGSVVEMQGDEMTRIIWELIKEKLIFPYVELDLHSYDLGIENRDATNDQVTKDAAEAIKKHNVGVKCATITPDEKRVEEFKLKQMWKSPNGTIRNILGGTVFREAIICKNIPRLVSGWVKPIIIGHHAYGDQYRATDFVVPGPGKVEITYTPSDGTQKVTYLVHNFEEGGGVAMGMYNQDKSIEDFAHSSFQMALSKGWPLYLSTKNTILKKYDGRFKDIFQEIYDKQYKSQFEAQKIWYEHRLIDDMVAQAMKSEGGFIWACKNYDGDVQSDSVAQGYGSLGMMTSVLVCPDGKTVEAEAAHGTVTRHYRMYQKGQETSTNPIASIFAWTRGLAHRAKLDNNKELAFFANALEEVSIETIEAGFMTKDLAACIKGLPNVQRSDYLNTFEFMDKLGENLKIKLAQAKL
T cruzi growth: inhibitors of T. cruzi proliferation; T. cruzi beta-gal in NIH3T3, GalScreen luminescence, 90 h; inhibition, % at 8.34 µM; 5.9% of 77,000 active;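 active = mean inhibition above about 93%, with at least 55% of replicates each passing it, limit read from the data, passing the limit was not always enough; inconclusive = only one of those two conditions holds; inactive = neither condition holds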
GASC1 inh: KDM4C (human) demethylase inhibition; Q9H3R0; GST-KDM4C 2-372, H3K9me3 peptide, LANCE TR-FRET; inhibition, % at 12.5 µM; 0.15% of 96,000 active;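 active = mean replicate inhibition above about 25%, with at least 55% of replicates also reaching it, limit read from the data, passing the limit was not always enough; inconclusive = only one of those two conditions met; inactive = neither condition met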
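Material: N-terminal GST-fused human GASC-1 (KDM4C) fragment, residues 2-372. Input: 10 nM enzyme. Incubation: enzyme reaction 30 min, then detection 60 min, both room temperature. Doses: one test concentration per compound. Read-out basis: inhibition from TR-FRET ratio decrease. Detection: LANCE TR-FRET, excitation 340 nm, emissions 618 and 671 nm.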
Of the large screens only hits and unclear results are named; the others gave an inactive call. Many of the other results were omitted from the sample, so hits are more common in it than they were.

N#C[C@H]1[C@H](c2ccc(-c3ccccc3)cc2)[C@H](CO)N1C(=O)Cc1ccccc1	none (no result: IDH1 mut inh)
C[C@@H]1CN([C@@H](C)CO)C(=O)c2cc(-c3ccncc3)cnc2O[C@H]1CN(C)C(=O)Cc1cccnc1	T cruzi growth 104 (no result: IDH1 mut inh)
COc1ccccc1S(=O)(=O)N[C@H]1CC[C@H](CCNC(=O)C2CCCC2)O[C@H]1CO	IDH1 mut inh inconclusive, GASC1 inh 50.1 (no result: T cruzi growth)
CC1CCc2c(sc(NC(=O)c3cc4n(n3)C(C(F)(F)F)CC(c3ccco3)N4)c2C(N)=O)C1 (stereo unspecified)	none (no result: T cruzi growth, GASC1 inh)
Cn1ccnc1SCC(=O)N1c2ccccc2C(C)(c2ccc(Cl)cc2)CC1(C)C (stereo unspecified)	none (no result: T cruzi growth, GASC1 inh)
Cn1c(=O)c2c(nc(NCC(O)c3ccccc3)n2Cc2ccc(F)cc2)n(C)c1=O (stereo unspecified)	none (no result: T cruzi growth, GASC1 inh)
C[C@H](CO)N1C[C@H](C)[C@H](CN(C)C(=O)NC2CCCCC2)Oc2ncc(Br)cc2C1=O	IDH1 mut inh 35
C[C@H]1CN([C@@H](C)CO)C(=O)c2cc(Br)cnc2O[C@@H]1CN(C)C(=O)NC1CCCCC1	none (no result: IDH1 mut inh)
Cc1ccccc1S(=O)(=O)NCC[C@H]1CC[C@H](NC(=O)C2CCCCC2)[C@H](CO)O1	IDH1 mut inh 88.3, GASC1 inh 82.5
COC(=O)c1sc2nc(-c3ccccc3)nc(Nc3nc(C)cc(C)n3)c2c1C	none (no result: T cruzi growth, GASC1 inh)
COc1ccc(NC(=O)N(C)C[C@@H]2Oc3ccc(NC(=O)Nc4ccccc4)cc3CC(=O)N([C@@H](C)CO)C[C@H]2C)cc1	IDH1 mut inh 58.6
C[C@H]1CCCCO[C@@H](CN(C)C)[C@@H](C)CN([C@@H](C)CO)C(=O)c2cc(NC(=O)Cc3ccccc3)ccc2O1	none
CNC[C@@H]1Oc2ccc(NS(=O)(=O)c3cn(C)cn3)cc2CC(=O)N([C@H](C)CO)C[C@@H]1C	T cruzi growth 97.8
Cc1noc(C)c1S(=O)(=O)Nc1ccc2c(c1)C(=O)N([C@@H](C)CO)C[C@@H](C)[C@@H](CN(C)Cc1ccc(C(=O)O)cc1)OCCCC[C@H](C)O2	none (no result: IDH1 mut inh)
COc1ccc(NC(=O)N(C)C[C@H]2Oc3ccc(NC(=O)Nc4ccccc4)cc3CC(=O)N([C@H](C)CO)C[C@@H]2C)cc1	GASC1 inh 42.3
Cc1cccc(Oc2coc3cc(OCC(=O)Nc4ccccc4C(F)(F)F)ccc3c2=O)c1	none (no result: T cruzi growth, GASC1 inh)
CNC[C@@H]1OCCCC[C@@H](C)Oc2ccc(NC(=O)c3ccccc3)cc2C(=O)N([C@H](C)CO)C[C@@H]1C	none
C[C@@H]1CN([C@H](C)CO)S(=O)(=O)c2ccc(C3=CCCCC3)cc2O[C@H]1CN(C)Cc1cccnc1	none (no result: IDH1 mut inh, T cruzi growth)
CN(CCO)S(=O)(=O)c1cccc(C(=O)O)c1	none (no result: T cruzi growth, GASC1 inh)
COc1ccc2ccccc2c1C=C1C(=O)OC2(CCCC2)OC1=O	none (no result: T cruzi growth, GASC1 inh)
CCCCCCC[C@@H](O)CC(=O)CCc1ccc(O)c(OC)c1	none (no result: T cruzi growth, GASC1 inh)
COC(=O)Cc1c(CCC(=O)O)oc2cc(C)cc(O)c2c1=O	none (no result: T cruzi growth, GASC1 inh)
COc1ccc(-c2cnc3c(c2)C(=O)N([C@@H](C)CO)C[C@H](C)[C@@H](CN(C)C(=O)Cc2ccncc2)O3)cc1	IDH1 mut inh 41
C[C@@H]1CCCCO[C@@H](CN(C)Cc2ccc(C(F)(F)F)cc2)[C@H](C)CN([C@H](C)CO)C(=O)c2cc(NC(=O)Nc3ccc(C(F)(F)F)cc3)ccc2O1	none
C[C@@H]1CN([C@@H](C)CO)C(=O)c2cc(NC(=O)Nc3ccc4c(c3)OCO4)ccc2O[C@@H](C)CCCCO[C@H]1CN(C)Cc1ccc(C(F)(F)F)cc1	none
COc1ccc(C#Cc2ccc([C@@H]3[C@@H](CO)N4CCCCN(Cc5ccccc5F)C[C@@H]34)cc2)cc1	none (no result: IDH1 mut inh)
N#C[C@@H]1[C@@H](c2ccc(-c3ccccc3)cc2)[C@H](CO)N1C(=O)Cc1ccccc1	none (no result: IDH1 mut inh)
Cc1ccc(C)c(NC(=O)CSc2nnnn2-c2ccc(C(=O)O)cc2)c1	none (no result: T cruzi growth, GASC1 inh)
CN(C)c1ccc2c(c1)[C@H]1C[C@H](CC(=O)NCc3ccccc3)O[C@@H](CO)[C@H]1O2	GASC1 inh 35.6
O=C(CCc1ccc(O)cc1)CC(O)CCc1ccc(O)c(O)c1 (stereo unspecified)	IDH1 mut inh 54.1 (no result: T cruzi growth, GASC1 inh)
Cc1noc(C)c1S(=O)(=O)Nc1ccc2c(c1)C(=O)N([C@H](C)CO)C[C@H](C)[C@H](CN(C)Cc1ccc(C(=O)O)cc1)OCCCC[C@@H](C)O2	none
C[C@@H]1CN([C@@H](C)CO)C(=O)Cc2cc(NC(=O)NC3CCCCC3)ccc2O[C@H]1CN(C)Cc1ccncc1	IDH1 mut inh 46.6
CCOC(=O)CN(c1c(C)cccc1C)S(C)(=O)=O	none (no result: T cruzi growth, GASC1 inh)
C[C@H]1CCCCO[C@@H](CN(C)Cc2ccc(C(F)(F)F)cc2)[C@@H](C)CN([C@@H](C)CO)C(=O)c2cc(NC(=O)Nc3ccc(F)cc3)ccc2O1	none (no result: IDH1 mut inh)
CN(C)c1ccc2c(c1)[C@@H]1C[C@@H](CC(=O)NCc3ccc(Oc4ccccc4)cc3)O[C@@H](CO)[C@@H]1O2	T cruzi growth 127.2
C[C@H](CO)N1C[C@H](C)[C@H](CN(C)Cc2ccc(C(F)(F)F)cc2)OCCCC[C@H](C)Oc2ccc(N(C)C)cc2C1=O	none (no result: IDH1 mut inh)
C[C@@H]1CN([C@@H](C)CO)S(=O)(=O)c2ccc(C3=CCCC3)cc2O[C@H]1CN(C)Cc1ccccc1	none
CN1C(=O)c2cc(NC(=O)c3ccc(C(F)(F)F)cc3)ccc2OC[C@@H]2O[C@@H](CC(=O)NC3Cc4ccccc4C3)CC[C@@H]21	none (no result: IDH1 mut inh, GASC1 inh)
COc1ccccc1-c1ccc([C@@H]2[C@H](C#N)N(C(=O)CN(C)C)[C@H]2CO)cc1	none (no result: IDH1 mut inh)
COC(CCc1ccc(O)c(O)c1)CC(=O)CCc1ccc(O)c(O)c1 (stereo unspecified)	IDH1 mut inh 51.9 (no result: T cruzi growth, GASC1 inh)
OC[C@@H]1[C@H](c2ccc(/C=C/c3ccccc3)cc2)[C@H]2CN(Cc3cncnc3)CCCCN12	none (no result: IDH1 mut inh)
COc1ccc(CN(C)C[C@@H]2Oc3ccc(NC(=O)C4CCCCC4)cc3CC(=O)N([C@@H](C)CO)C[C@H]2C)cc1	IDH1 mut inh 106.1, GASC1 inh 84.7
O=C(Nc1ccccc1[N+](=O)[O-])C1Cc2ccccc2CN1S(=O)(=O)c1ccc(F)cc1 (stereo unspecified)	none (no result: T cruzi growth, GASC1 inh)
C[C@@H]1CN([C@H](C)CO)C(=O)Cc2cc(NC(=O)NC3CCCCC3)ccc2O[C@@H]1CN(C)Cc1ccncc1	none (no result: GASC1 inh)
COc1ccc(C#Cc2cnc3c(c2)C(=O)N([C@H](C)CO)C[C@H](C)[C@H](CN(C)C)O3)cc1OC	GASC1 inh 28.9
CCn1c(SCC(=O)Nc2ccc(Br)cc2)nnc1-c1ccccc1	none (no result: T cruzi growth, GASC1 inh)
C[C@@H]1CN([C@@H](C)CO)C(=O)c2cccc(NC(=O)c3nc4ccccc4s3)c2O[C@H]1CN(C)Cc1ccc(C(=O)Nc2ccccc2N)cc1	T cruzi growth 104.2 (no result: IDH1 mut inh)
O=C(Nc1ccccc1F)N1CCCCN2[C@H](CO)[C@@H](c3ccc(C#Cc4ccccc4)cc3)[C@H]2C1	none (no result: IDH1 mut inh)
CCOc1ccc(NC(=O)C(C)n2nc([N+](=O)[O-])c(Br)c2C)cc1 (stereo unspecified)	none (no result: T cruzi growth, GASC1 inh)
COc1cc(/C(C)=C/C(C)O)oc(=O)c1C (stereo unspecified)	none (no result: T cruzi growth, GASC1 inh)
CN(C)c1ccc2c(c1)[C@@H]1C[C@H](CC(=O)N3CCc4ccccc4C3)O[C@@H](CO)[C@@H]1O2	T cruzi growth 101.4
Cc1ccc(S(=O)(=O)Nc2ccc3c(c2)CC(=O)N([C@H](C)CO)C[C@@H](C)[C@@H](CN(C)Cc2ccc4c(c2)OCO4)O3)cc1	none
COc1ccccc1-c1cnc2c(c1)C(=O)N([C@H](C)CO)C[C@@H](C)[C@H](CN(C)C)O2	GASC1 inh 32.7 (no result: T cruzi growth)
CC(=O)N(C)C[C@H]1Oc2ncc(-c3ccc(C#N)cc3)cc2C(=O)N([C@H](C)CO)C[C@@H]1C	GASC1 inh 32
